ChEMBL document CHEMBL4017544 (J Med Chem, 2017)
Calls of active or inactive are those of the source. The calls are words filed in the database; no cut-off is given here.

Legend:
Mus musculus [1] = assay: Renoprotective activity in db/db mouse assessed as reduction in mesangial expansion at 1 to 2 mg/kg, ip administered trice per week for 12 consecutive weeks measured at 11 weeks post dose by TEM microscopic analysis; type: functional, organism-based
How it was run: (§1)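 Male db/db mice (8 weeks old) were dosed i.p. three times weekly for 12 weeks in 5% Tween-80/0.9% saline, n = 6. Kidney tissue was fixed in 3% glutaraldehyde, cut into 80 nm ultrathin sections and examined by TEM. GBM thickness was measured at 30 random locations from three sections per kidney and averaged per mouse.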

[2] = Drug metabolism in PBS buffer at 100 uM after 8 hrs by HPLC analysis; type: physicochemical; conditions: read-out: Drug metabolism
How it was run: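 Substrate incubated in PBS, pH 7.4, at 37 °C for 8 h; conversion measured by HPLC.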

[3] = molecular target: Kelch-like ECH-associated protein 1 (Homo sapiens) (UniProt Q14145); assay: Inhibition of Keap1/Nrf2 (unknown origin) interaction transfected in HEK293 cells assessed as increase in cytosolic NQO1 levels after 48 hrs by Western blot analysis; type: cell-based
How it was run: (§2)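 HEK293 cells grown in high-glucose DMEM with 10% FBS were treated in triplicate at 200 or 1000 nM for 48 h. Nuclear and cytosolic Nrf2, HO-1 and cytoplasmic NQO1 were measured by western blot with specific antibodies, with TBP and β-actin among the probed proteins. The nuclear/cytosolic Nrf2 ratio was derived from these blots. Three independent experiments, mean ± SD.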

Mus musculus [4] = assay: Anti-diabetic nephropathic activity in db/db mouse assessed as reduction in plasma urea nitrogen levels at 1 to 2 mg/kg, ip administered thrice per week for 12 consecutive weeks measured 11 weeks post dose; type: functional, organism-based
How it was run: (§3)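 Male db/db mice, 8 weeks old, randomized; ip vehicle (5% Tween-80 in 0.9% saline) or drug three times weekly for 12 weeks, n = 6 per group. After 11 weeks, 24 h urine collected for volume, albumin and creatinine, with UACR calculated; blood then sampled for plasma BUN and uric acid. Mean ± SD, one-way ANOVA with Tukey test.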

Mus musculus [5] = assay: Anti-diabetic nephropathic activity in db/db mouse assessed as reduction in plasma uric acid levels at 1 to 2 mg/kg, ip administered thrice per week for 12 consecutive weeks measured at 11 weeks post dose; type: functional, organism-based; how it was run: as §3
Mus musculus [6] = assay: Antidiabetic nephropathic activity in db/db mouse assessed as increase in urinary creatinine at 1 to 2 mg/kg, ip administered thrice per week for 12 consecutive weeks measured at 24 hrs post 11 week administration; type: functional, organism-based; how it was run: as §3
Mus musculus [7] = assay: Renoprotective activity in db/db mouse assessed as reduction in loss of foot processes at 1 to 2 mg/kg, ip administered trice per week for 12 consecutive weeks measured at 11 weeks post dose by TEM microscopic analysis; type: functional, organism-based; how it was run: as §1
[8] = Drug level in Sprague-Dawley rat kidney at 30 mg/kg, ip measured at 10 mins by LC-MS/MS analysis; type: ADME, organism-based; conditions: read-out: Drug uptake
How it was run: (§4)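 Rats given a single ip injection, 20 mg/kg (0.04 mmol) of CDDO-Me or 30 mg/kg (0.04 mmol) of the prodrug; heart, kidney and liver collected over time; parent compound and liberated CDDO-Me measured by LC-MS/MS.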

[9] = Drug level in Sprague-Dawley rat kidney at 30 mg/kg, ip measured at 90 mins by LC-MS/MS analysis; type: ADME, organism-based; conditions: read-out: Drug uptake; how it was run: as §4
Kidney = assay: In vivo drug metabolism in Sprague-Dawley rat assessed as CDDO-Me formation in kidney at 30 mg/kg, ip measured at 30 mins by LC-MS/MS analysis; type: ADME, organism-based; conditions: 0.5 h; how it was run: as §4
[10] = molecular target: Voltage-gated inwardly rectifying potassium channel KCNH2 (Homo sapiens, UniProt Q12809); assay: Inhibition of human ERG expressed in CHO cells at -80 mV holding potential by patch clamp assay; type: cell-based
Mus musculus [11] = assay: Anti-diabetic nephropathic activity in db/db mouse assessed as reduction in plasma creatinine levels at 0.65 mg/kg, ip administered trice per week for 12 consecutive weeks measured at 11 weeks post dose; type: functional, organism-based
Mus musculus [12] = assay: Anti-diabetic nephropathic activity in db/db mouse assessed as reduction in urine albumin to creatinine ratio at 0.65 mg/kg, ip administered trice per week for 12 consecutive weeks measured at 24 hrs post 11 week administration; type: functional, organism-based; how it was run: as §3
Mus musculus [13] = assay: Renoprotective activity in db/db mouse assessed as reduction in thickening of capillary walls in glomeruli at 0.65 mg/kg, ip administered trice per week for 12 consecutive weeks measured at 11 weeks post dose by H/E-staining based microscopic analysis; type: functional, organism-based
How it was run: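 Male db/db mice, 8 weeks old, were randomized and dosed i.p. three times weekly for 12 weeks (vehicle: 5% Tween-80 in 0.9% saline; n = 6 per group). Kidneys were fixed in 4% PFA and paraffin-embedded. 5 μm sections were stained with HE, PAS or Masson's trichrome and examined at ×400.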

Mus musculus [14] = assay: Renoprotective activity in db/db mouse assessed as reduction in fused podocytes at 0.65 mg/kg, ip administered trice per week for 12 consecutive weeks measured at 11 weeks post dose by TEM microscopic analysis; type: functional, organism-based; how it was run: as §1
Mus musculus [15] = assay: Renoprotective activity in db/db mouse assessed as reduction in glomerular basement thickening at 0.65 mg/kg, ip administered trice per week for 12 consecutive weeks measured at 11 weeks post dose by TEM microscopic analysis; type: functional, organism-based; how it was run: as §1
[16] = Drug level in Sprague-Dawley rat kidney at 20 mg/kg, ip measured at 90 mins by LC-MS/MS analysis; type: ADME, organism-based; conditions: read-out: Drug uptake; how it was run: as §4
[17] = Drug level in Sprague-Dawley rat heart at 20 mg/kg, ip measured at 90 mins by LC-MS/MS analysis; type: ADME, organism-based; conditions: read-out: Drug uptake; how it was run: as §4
[18] = molecular target: Kelch-like ECH-associated protein 1 (Homo sapiens) (UniProt Q14145); assay: Inhibition of Keap1/Nrf2 (unknown origin) interaction transfected in HEK293 cells assessed as increase in cytosolic NQO1 levels at 200 to 1000 nM after 48 hrs by Western blot analysis; type: cell-based; how it was run: as §2
[19] = (§5) Drug level in Krebs buffer treated with 1-Hydroxyl-2-cyano-3-(4-(methyl-L-glutaminate-N5-yl)-benzyloxy)-12-oxo-oleana-2(3),9(11)-dien-28-oic Acid Methyl Ester assessed as bovine kidney GGT-mediated metabolite formation at 100 uM at pH 7.4 after 8 hrs by HPLC analysis; type: ADME, Bos taurus; conditions: cattle, pH 7.4, 8 h
How it was run: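 Substrate at 100 μM in Krebs buffer, pH 7.4, 37 °C, with GGT (1 U/mL) and Gly-Gly acceptor (5 mM) for 8 h, in triplicate; acetonitrile (2 volumes) added, enzyme removed by centrifugation, products by HPLC.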

[20] = as §5, with “hrs in presence of porcine liver esterase” for “hrs”; type: ADME, Bos taurus; conditions: cattle, isolated protein, pH 7.4, 8 h
How it was run: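 Substrate at 100 μM in Krebs buffer, pH 7.4, 37 °C, with porcine liver esterase (2 U/mL), GGT (1 U/mL) and Gly-Gly (5 mM) for 8 h, in triplicate; products quantified by HPLC.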

[21] = Drug level in Wistar rat liver homogenates treated with 1-Hydroxyl-2-cyano-3-(4-(methyl-L-glutaminate-N5-yl)-benzyloxy)-12-oxo-oleana-2(3),9(11)-dien-28-oic Acid Methyl Ester assessed as GGT-mediated metabolite formation at 100 uM after 8 hrs by HPLC analysis; type: ADME, tissue-based; conditions: tissue homogenate
How it was run: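 Plasma, and kidney and liver homogenates in PBS, from three Wistar rats; substrate added at 100 μM at 37 °C; metabolite measured by HPLC every 60 min for 8 h; mean ± SD of three experiments.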

Kelch-like ECH-associated protein 1 (Homo sapiens), sequence (Q14145 whole entry): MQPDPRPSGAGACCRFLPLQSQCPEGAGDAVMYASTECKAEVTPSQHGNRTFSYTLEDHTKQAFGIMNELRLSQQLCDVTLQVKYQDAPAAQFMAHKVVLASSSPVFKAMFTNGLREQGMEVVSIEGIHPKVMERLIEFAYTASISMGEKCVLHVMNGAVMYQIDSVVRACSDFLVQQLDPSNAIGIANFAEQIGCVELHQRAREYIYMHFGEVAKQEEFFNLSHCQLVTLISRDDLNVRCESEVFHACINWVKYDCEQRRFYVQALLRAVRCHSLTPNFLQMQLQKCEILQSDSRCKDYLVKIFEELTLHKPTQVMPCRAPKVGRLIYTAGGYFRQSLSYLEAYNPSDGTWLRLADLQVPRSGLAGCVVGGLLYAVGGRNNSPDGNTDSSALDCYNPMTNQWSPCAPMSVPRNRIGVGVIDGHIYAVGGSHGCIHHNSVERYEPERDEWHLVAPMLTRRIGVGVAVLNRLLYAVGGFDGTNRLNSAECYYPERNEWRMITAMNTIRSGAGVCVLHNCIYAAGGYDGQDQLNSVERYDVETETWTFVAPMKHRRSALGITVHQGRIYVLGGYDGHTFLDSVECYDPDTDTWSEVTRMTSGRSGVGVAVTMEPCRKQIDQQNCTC
Voltage-gated inwardly rectifying potassium channel KCNH2, sequence (Q12809 whole entry): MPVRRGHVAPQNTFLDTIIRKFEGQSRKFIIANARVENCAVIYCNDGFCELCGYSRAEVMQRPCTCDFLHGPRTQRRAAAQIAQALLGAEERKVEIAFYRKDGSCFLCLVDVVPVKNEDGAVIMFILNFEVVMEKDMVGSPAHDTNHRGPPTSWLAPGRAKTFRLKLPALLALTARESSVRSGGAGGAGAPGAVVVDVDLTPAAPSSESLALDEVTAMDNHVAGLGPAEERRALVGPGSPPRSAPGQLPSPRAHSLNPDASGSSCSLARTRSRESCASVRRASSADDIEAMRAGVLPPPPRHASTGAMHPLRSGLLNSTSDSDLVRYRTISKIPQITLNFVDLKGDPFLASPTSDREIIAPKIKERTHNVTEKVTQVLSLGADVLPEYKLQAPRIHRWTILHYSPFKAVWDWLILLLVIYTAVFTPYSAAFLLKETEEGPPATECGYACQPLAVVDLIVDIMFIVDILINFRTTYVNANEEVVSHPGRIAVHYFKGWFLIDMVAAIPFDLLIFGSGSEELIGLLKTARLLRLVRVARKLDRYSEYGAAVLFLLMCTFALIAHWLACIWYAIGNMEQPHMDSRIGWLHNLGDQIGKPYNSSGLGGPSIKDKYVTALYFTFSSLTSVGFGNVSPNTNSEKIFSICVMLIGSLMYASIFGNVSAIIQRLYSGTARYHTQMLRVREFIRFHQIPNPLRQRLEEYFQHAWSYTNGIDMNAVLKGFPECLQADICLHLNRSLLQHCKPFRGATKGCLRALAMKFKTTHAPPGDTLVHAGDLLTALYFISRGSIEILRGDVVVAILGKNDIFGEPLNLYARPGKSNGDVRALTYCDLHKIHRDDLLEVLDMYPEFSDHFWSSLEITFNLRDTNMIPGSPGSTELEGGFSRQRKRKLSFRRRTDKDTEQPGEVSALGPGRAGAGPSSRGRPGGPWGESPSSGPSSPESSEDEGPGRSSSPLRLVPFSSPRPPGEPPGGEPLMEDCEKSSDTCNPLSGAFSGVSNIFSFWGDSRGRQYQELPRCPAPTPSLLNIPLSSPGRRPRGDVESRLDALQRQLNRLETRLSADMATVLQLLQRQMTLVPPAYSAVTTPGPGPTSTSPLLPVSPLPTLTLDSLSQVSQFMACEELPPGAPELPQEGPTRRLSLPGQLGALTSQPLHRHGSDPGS

In the case of `COC(=O)[C@@H](N)CCC(=O)Nc1ccc(COC2=C(C#N)[C@H](O)[C@]3(C)C4=CC(=O)[C@@H]5[C@@H]6CC(C)(C)CC[C@]6(C(=O)OC)CC[C@@]5(C)[C@]4(C)CC[C@H]3C2(C)C)cc1`, the Activity (Mus musculus [1]) is reported as “Active”, the degraded at 8 h, 100 µM [2] is reported as 20% and the inhibition [3] is reported as “Dose-dependent effect”. For the same compound, the Activity (Mus musculus [4]) was “Active”, the Activity (Mus musculus [5]) was “Active” and the Activity (Mus musculus [6]) was “Active”. For the same compound, the Activity (Mus musculus [7]) was “Active”, the concentration at 10 min [8] was 1230 ng/g and the concentration at 1.5 h [9] was 800 ng/g. For the same compound, the Drug metabolism (Kidney) was 0.09 µg/g and the IC50 [10] was > 200 µM.

In the case of `COC(=O)[C@]12CCC(C)(C)C[C@H]1[C@H]1C(=O)C=C3[C@@]4(C)C=C(C#N)C(=O)C(C)(C)[C@@H]4CC[C@@]3(C)[C@]1(C)CC2` [BARDOXOLONE METHYL], the Activity (Mus musculus [11]) is reported as “Active”, the Activity (Mus musculus [12]) is reported as “Active” and the Activity (Mus musculus [13]) is reported as “Active”. For the same compound, the Activity (Mus musculus [14]) was “Active”, the Activity (Mus musculus [15]) was “Active” and the concentration at 1.5 h [16] was 4520 ng/g. For the same compound, the concentration at 1.5 h [17] was 1580 ng/g, the inhibition [18] was “Active” and the Drug metabolism [19] was “Metabolite_Detected”. The Drug metabolism [20] was “Metabolite_Detected” and the Drug metabolism [21] was “Metabolite_Detected”.
